According to ChEMBL document CHEMBL1156823, “Design and synthesis of novel quinone inhibitors targeted to the redox function of apurinic/apyrimidinic endonuclease 1/redox enhancing factor-1 (Ape1/ref-1)” (J Med Chem, 2010):
Activity calls are given as the source filed them. No cut-off for these calls is given here.

Key:
[1] = Growth inhibition of human Hey-C2 cells after 72 hrs by MTS assay; type: functional; settings: Hey-C2, 72 h
Method in brief: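 Hey-C2 ovarian cancer cells grown in RPMI 1640 with 10% fetal calf serum; 2–4,000 cells per well in triplicate, adhered overnight, then exposed to drug for 72 h at 37 °C. MTS reagent (0.05 mg/mL) added for 4 h at 37 °C, absorbance read at 490 nm, normalized to media-alone wells. GI50 is the average of three experiments.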

[2] = biological target: T1, DNA repair nuclease/redox regulator APEX1 (Homo sapiens, UniProt P27695); experiment: Inhibition of Ape1/ref-1 endonuclease activity up to 100 uM
[3] = biological target: T1, DNA repair nuclease/redox regulator APEX1; experiment: Inhibition of Ape1/ref-1 redox activity in presence of 0.02 mM DTT and human Hey-C2 cells nuclear extracts by EMSA; type: cell-free
Method in brief: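 Purified Ape1 reduced with 1.0 mM DTT at 37 °C for 10 min, then diluted in PBS. Poly(dI-dC) added for 5 min, then HEX-labeled AP-1 consensus duplex (0.1 pmol) for 30 min at room temperature. Final DTT 0.02 mM.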

T1 sequence (P27695 whole entry): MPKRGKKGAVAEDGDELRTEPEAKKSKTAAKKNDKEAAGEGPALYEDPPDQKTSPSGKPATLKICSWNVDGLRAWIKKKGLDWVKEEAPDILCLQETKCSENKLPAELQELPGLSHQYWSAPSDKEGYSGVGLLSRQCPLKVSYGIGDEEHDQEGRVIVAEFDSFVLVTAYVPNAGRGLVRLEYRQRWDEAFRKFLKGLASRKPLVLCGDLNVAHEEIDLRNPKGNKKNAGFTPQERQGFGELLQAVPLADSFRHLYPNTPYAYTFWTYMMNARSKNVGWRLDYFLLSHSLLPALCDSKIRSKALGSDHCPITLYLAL

## CSC1=C(/C=C(\C)C(=O)O)C(=O)c2ccccc2C1=O
[1]
  GI50: 30 µM
[2]
  inhibition: inactive

## COCC/C(=C\C1=C(Br)C(=O)c2ccccc2C1=O)C(=O)O
[3]
  IC50: 1 µM
[1]
  GI50: 25 µM
[2]
  inhibition: inactive

## C/C(=C\C1=C(Cl)C(=O)c2ccccc2C1=O)C(=O)O
[1]
  GI50: 15 µM
[2]
  inhibition: inactive

## COC1=C(OC)C(=O)C(/C=C(\C)C(=O)O)=C(C)C1=O
[1]
  GI50: 130 µM
[2]
  inhibition: inactive

## C/C(=C\C1=C(F)C(=O)c2ccccc2C1=O)C(=O)O
[1]
  GI50: 50 µM
[2]
  inhibition: inactive

## COCC/C(=C\C1=C(Cl)C(=O)c2ccccc2C1=O)C(=O)O
[1]
  GI50: 30 µM
[2]
  inhibition: inactive

## COCC/C(=C\C1=C(C)C(=O)C(OC)=C(OC)C1=O)C(=O)O
[1]
  GI50: 200 µM
[2]
  inhibition: inactive

## C/C(=C/C1=C(Cl)C(=O)c2ccccc2C1=O)C(=O)O
[3]
  IC50: 2 µM
[1]
  GI50: 30 µM
[2]
  inhibition: inactive

## O=C(O)CCC1=C(Br)C(=O)c2ccccc2C1=O
[1]
  GI50: 15 µM
[2]
  inhibition: inactive

## COC1=C(OC)C(=O)C(/C=C/C(=O)O)=C(C)C1=O
[1]
  GI50: 250 µM
[2]
  inhibition: inactive

## CCCC/C(=C\C1=C(C)C(=O)C(OC)=C(OC)C1=O)C(=O)O
[1]
  GI50: 85 µM
[2]
  inhibition: inactive

## COC1=C(OC)C(=O)C(/C=C(\C)C(=O)O)=C(Cl)C1=O
[3]
  IC50: 3 µM
[1]
  GI50: 45 µM
[2]
  inhibition: inactive

## C/C(=C\C1=CC(=O)c2ccccc2C1=O)C(=O)O
[3]
  IC50: 3 µM
[1]
  GI50: 20 µM
[2]
  inhibition: inactive

## COC1=C(/C=C(\C)C(=O)O)C(=O)c2ccccc2C1=O
[3]
  IC50: 1 µM
[1]
  GI50: 40 µM
[2]
  inhibition: inactive

## COCC/C(=C\C1=C(C)C(=O)c2ccccc2C1=O)C(=O)O
[1]
  GI50: 30 µM
[2]
  inhibition: inactive

## CC1=C(/C=C(\C)C(=O)O)C(=O)c2ccccc2C1=O
[1]
  GI50: 45 µM
[2]
  inhibition: inactive

## CCCCCCCCC/C(=C\C1=C(C)C(=O)C(OC)=C(OC)C1=O)C(=O)NCCO
[1]
  GI50: 35 µM
[2]
  inhibition: inactive

## C/C(=C\C1=C(Br)C(=O)c2ccccc2C1=O)C(=O)O
[1]
  GI50: 13 µM

## CCCCCCCCC/C(=C\C1=C(C)C(=O)C(OC)=C(OC)C1=O)C(=O)O [APX-3330]
[1]
  GI50: 35 µM
[2]
  inhibition: inactive

## C/C(=C\C1=C(Cl)C(=O)c2ccccc2C1=O)C(=O)NCCO
[3]
  IC50: 1 µM
[1]
  GI50: 8 µM
[2]
  inhibition: inactive
